{
  "source": "paper PMC10445456",
  "about": "(Virus Research, 2023)",
  "key": {"vCDK/pUL97": {"target": "T1, vCDK/pUL97 (Human cytomegalovirus, UniProt P16788)", "T1 sequence (P16788 1-707)": "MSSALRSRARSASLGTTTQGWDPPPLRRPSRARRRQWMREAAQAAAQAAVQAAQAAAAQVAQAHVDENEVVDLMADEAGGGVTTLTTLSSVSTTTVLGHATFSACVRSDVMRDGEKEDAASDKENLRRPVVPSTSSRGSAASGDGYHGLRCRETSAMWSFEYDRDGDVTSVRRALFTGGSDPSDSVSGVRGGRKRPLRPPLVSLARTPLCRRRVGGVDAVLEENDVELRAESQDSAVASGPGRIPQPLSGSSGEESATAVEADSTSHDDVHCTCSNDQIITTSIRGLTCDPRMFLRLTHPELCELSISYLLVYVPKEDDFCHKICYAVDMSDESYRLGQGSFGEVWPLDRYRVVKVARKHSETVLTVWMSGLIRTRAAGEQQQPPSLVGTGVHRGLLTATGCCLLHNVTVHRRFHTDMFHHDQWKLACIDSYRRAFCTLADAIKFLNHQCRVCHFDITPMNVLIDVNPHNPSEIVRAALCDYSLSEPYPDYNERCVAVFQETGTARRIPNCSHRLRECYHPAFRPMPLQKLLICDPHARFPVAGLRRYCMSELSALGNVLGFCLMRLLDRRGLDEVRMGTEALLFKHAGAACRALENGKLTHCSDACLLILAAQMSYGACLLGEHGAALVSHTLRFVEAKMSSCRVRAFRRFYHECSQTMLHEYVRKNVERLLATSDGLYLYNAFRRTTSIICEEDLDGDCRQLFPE", "assay": "qSox-IVKA of immunoprecipitated pUL97-Flag", "assay_type": "biochemical, HCMV"}, "pUL97-Flag/CDK7": {"target": "pUL97-Flag/CDK7 (Homo sapiens, UniProt P50613)", "sequence (P50613 whole entry)": "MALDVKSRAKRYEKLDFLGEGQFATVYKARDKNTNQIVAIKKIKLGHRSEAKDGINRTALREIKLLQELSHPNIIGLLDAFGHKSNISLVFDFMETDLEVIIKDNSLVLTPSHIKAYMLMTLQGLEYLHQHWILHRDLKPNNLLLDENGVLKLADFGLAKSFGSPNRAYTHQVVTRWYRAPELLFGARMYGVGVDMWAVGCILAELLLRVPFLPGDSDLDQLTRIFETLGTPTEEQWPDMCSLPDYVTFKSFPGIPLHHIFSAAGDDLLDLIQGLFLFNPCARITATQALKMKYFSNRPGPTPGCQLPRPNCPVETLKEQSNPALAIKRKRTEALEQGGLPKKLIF", "sequence (P51946 whole entry partner)": "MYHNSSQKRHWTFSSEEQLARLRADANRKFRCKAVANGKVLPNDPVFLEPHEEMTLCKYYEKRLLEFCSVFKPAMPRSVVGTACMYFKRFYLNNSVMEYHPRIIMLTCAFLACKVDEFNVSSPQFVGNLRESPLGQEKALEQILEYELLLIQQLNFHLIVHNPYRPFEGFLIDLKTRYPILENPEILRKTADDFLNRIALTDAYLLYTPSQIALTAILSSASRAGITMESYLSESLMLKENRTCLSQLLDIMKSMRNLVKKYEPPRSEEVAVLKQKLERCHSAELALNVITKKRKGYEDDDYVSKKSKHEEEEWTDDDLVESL", "sequence (P51948 whole entry partner)": "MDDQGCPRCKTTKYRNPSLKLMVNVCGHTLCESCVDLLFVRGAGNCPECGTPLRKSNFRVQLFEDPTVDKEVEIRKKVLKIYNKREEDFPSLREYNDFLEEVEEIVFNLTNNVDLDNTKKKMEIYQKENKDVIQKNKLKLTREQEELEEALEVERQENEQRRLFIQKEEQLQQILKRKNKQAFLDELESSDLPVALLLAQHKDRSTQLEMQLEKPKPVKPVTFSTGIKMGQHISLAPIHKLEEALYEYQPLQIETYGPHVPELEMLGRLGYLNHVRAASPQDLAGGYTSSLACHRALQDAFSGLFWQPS", "assay": "qSox-IVKA of coimmunoprecipitated pUL97-Flag/CDK7, pUL97-specific sensor peptide", "assay_type": "biochemical, HCMV / human", "settings": "0.01 µM LDC4297"}, "human CDK7": {"target": "human CDK7 (Homo sapiens, UniProt P50613)", "sequence (P50613 whole entry)": "as the sequence (P50613 whole entry) above", "sequence (P51946 whole entry partner)": "as the sequence (P51946 whole entry partner) above", "sequence (P51948 whole entry partner)": "as the sequence (P51948 whole entry partner) above", "assay": "qSox-IVKA of immunoprecipitated CDK7", "assay_type": "biochemical"}, "CDK7 + pUL97-Flag": {"target": "T2, CDK7 + pUL97-Flag (Human cytomegalovirus, UniProt P16788)", "T2 sequence (P16788 1-707)": "T1 sequence (P16788 1-707)", "assay": "qSox-IVKA of CDK7 + pUL97-Flag samples, CDK7-specific sensor peptide", "assay_type": "biochemical, human / HCMV", "settings": "0.35 µM MBV", "in_short": "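293T cells were transfected with pUL97-Flag or empty vector. At 2 d p.t., CDK7 and/or pUL97-Flag were immunoprecipitated, with a mouse Fc pseudo-IP as control. Eluate in HEPES pH 7.5 enzyme buffer was added to a reaction mix (final 1.0 mM ATP, 10 mM MgCl2, 15 µM CDK7 Sox sensor peptide AQT0459). Fluorescence (Ex355/Em480) was read kinetically at 30°C for about 80 min, in triplicate. Fc/empty-vector background was subtracted and Wb normalization factors applied. Combined-IP activity was related to CDK7 single IP, or pUL97-only activity was subtracted. 0.35 µM test compound or DMSO was added to combined samples. Data are from one representative biological replicate.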"}, "[1]": {"system": "HCMV-infected HFFs (cyclin H mRNA)", "assay": "cyclin H mRNA levels by one-step RT-qPCR in HCMV Merlin-infected HFFs", "assay_type": "cell-based, human", "settings": "1 µM MBV, HCMV Merlin MOI 0.5, 7 d p.i."}, "CDK7 pSer164 and pThr170": {"system": "CDK7 pSer164 and pThr170", "assay": "Wb of CDK7 T-loop phosphorylation in HCMV AD169-infected HFFs", "assay_type": "cell-based, human", "settings": "0.35 µM MBV from 24 h p.i., harvested 3 d p.i., HCMV AD169 MOI 0.5", "in_short": "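HFFs in T75 flasks were infected 1 d after seeding with HCMV AD169, UL97 K355Δ kinase-dead mutant (MOI 0.5) or mock; inoculum was replaced after 90 min at 37°C. AD169-infected cells received 0.35 µM test compound or DMSO at 24 h p.i. Cells were harvested 3 d p.i. for SDS-PAGE/Wb with phosphosite-specific antibodies against CDK7 pSer164 and pThr170.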"}, "[2]": {"system": "HCMV-infected TEV-1 cells (cyclin H mRNA)", "assay": "cyclin H mRNA levels by one-step RT-qPCR in HCMV Merlin-infected TEV-1 cells", "assay_type": "cell-based, human", "settings": "1 µM MBV, HCMV Merlin MOI 0.5"}},
  "data": [
    {"molecule": "CC(C)c1cnn2c(NCc3ccccc3-n3cccn3)nc(OC3CCCNC3)nc12", "note": "(stereo not shown) [LDC4297]", "values": [
      {"measurement": "inhibitory effect on pUL97 activity", "setting": "vCDK/pUL97; 5 µM LDC4297", "result": "did not affect pUL97 kinase activity"},
      {"measurement": "change in pUL97 activity upon inhibition of CDK7", "setting": "pUL97-Flag/CDK7", "result": "no change in pUL97 activity"},
      {"measurement": "effect on CDK7 activity", "setting": "human CDK7; applied concentration of LDC4297 in the IVKA (5 µM)", "result": "completely blocked CDK7 activity"}
    ]},
    {"molecule": "CC(C)Nc1nc2cc(Cl)c(Cl)cc2n1[C@H]1O[C@@H](CO)[C@H](O)[C@@H]1O", "note": "[MBV, maribavir]", "values": [
      {"measurement": "pUL97-mediated increased CDK7 kinase activity (trans-stimulation)", "setting": "CDK7 + pUL97-Flag", "result": "abolished"},
      {"measurement": "pUL97 kinase activity reduced to", "setting": "vCDK/pUL97; 0.35 µM", "result": 50, "unit": "%"},
      {"measurement": "reduction of the HCMV-induced increase of cyclin H mRNA levels", "setting": "[1]", "result": 28, "unit": "%"},
      {"measurement": "CDK7 phosphomarkers pSer164 and pThr170", "setting": "CDK7 pSer164 and pThr170", "result": "modest increase"},
      {"measurement": "effect on CDK7 activity", "setting": "human CDK7; 0.35 µM MBV", "result": "not inhibited"},
      {"measurement": "reduction of the HCMV-induced increase of cyclin H mRNA levels", "setting": "[2]", "result": 68, "unit": "%"}
    ]},
    {"molecule": "recombinant cyclin H: recombinant human cyclin H, full-length, GST-tag, expressed in insect cells (ABIN6699744)", "values": [
      {"measurement": "increase of in vitro kinase activity of pUL97", "setting": "vCDK/pUL97; exogenous addition of 100 nM recombinant cyclin H", "result": 31.5, "unit": "%"}
    ]}
  ]
}
